Measurements as given in ChEMBL document CHEMBL3272083, “Antiinflammatory and analgesic diastereoisomeric derivatives of indan-5-acetic acid” (J Med Chem, 1978).

Columns and labels:
Rattus norvegicus [1] = assay: Analgesic activity in po dosed rat assessed as inhibition of phenylbenzoquinone-induced writhing administered in 1% w/v arabic gum; format: functional
How it was run: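 Oral dosing in 1% w/v arabic gum vehicle. Read-out was antagonism of writhing produced by phenylbenzoquinone. ED50 with 95% confidence limits was calculated by Bliss's method.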

[2] = (§1) Gastrointestinal toxicity in po dosed rat assessed as ulcerogenic activity after 6 hrs administered in 1% w/v arabic gum; format: organism-based; settings: in vivo, read-out: UD50
How it was run: (§2)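 Fasted rats dosed orally, compound suspended in 1% w/v arabic gum. Stomachs examined 6 h after dosing; gastric ulcer intensity graded on a 0–3 scale. The 50% ulcerogenic dose (UD50) was read graphically.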

Rattus norvegicus [3] = assay: Antiinflammatory activity in po dosed rat assessed as inhibition of carrageenan-induced edema administered in 1% w/v arabic gum; format: functional
How it was run: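 Given orally in 1% w/v arabic gum vehicle. Read-out was carrageenan-induced edema. ED50 and 95% confidence limits were derived by Bliss's method.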

Rattus norvegicus [4] = assay: as §1; format: organism-based; settings: in vivo, 6 h; how it was run: as §2
[5] = Rattus norvegicus, po, read-out: ED50

Row | Compound | ED50 (Rattus norvegicus [1]; [5]) [mg/kg] | TD50 at 6 h [2] [mg/kg] | ED50 (Rattus norvegicus [3]; [5]) [mg/kg] | ED50 (Rattus norvegicus [1]) [mg/kg] | UD50 (Rattus norvegicus [4]) [mg/kg] | ED50 (Rattus norvegicus [3]) [mg/kg]
1 | CC(C)C1Cc2ccc(CC(=O)O)cc2C1 (racemic) | 57 | 335 | 155 |  |  | 
2 | CC1Cc2ccc(CC(=O)O)cc2C1 (racemic) | 175 |  |  |  |  | 
3 | CC(C(=O)O)c1ccc2c(c1)CC(C(C)C)C2 (single isomer, unassigned; (-)) [ISOPROFEN] |  |  |  | 17 | 87 | 32
4 | CC(C(=O)O)c1ccc2c(c1)CC(C(C)C)C2 (racemic) [ISOPROFEN] | 9 | 62 | 29 |  |  | 
5 | CC(C)[C@@H]1Cc2ccc([C@H](C)C(=O)O)cc2C1 | 9 |  |  |  |  | 
6 | CC(C)Cc1ccc(C(C)C(=O)O)cc1 (centres undefined) [IBUPROFEN] | 17 | 40 | 44 |  |  | 
7 | CC1Cc2ccc(C(C)C(=O)[O-])cc2C1.[Na+] (racemic) | 24 |  |  |  |  | 
8 | CCC1Cc2ccc(CC(=O)O)cc2C1 (racemic) | 104 | 125 | > 256 |  |  | 
9 | CC(C(=O)O)c1ccc2c(c1)CC(C(C)C)C2 (single isomer, unassigned; (+)) [ISOPROFEN] |  |  |  | 10 | 46 | 24
10 | CCC1Cc2ccc(C(C)C(=O)O)cc2C1 (racemic) | 6 | 65 | 36 |  |  | 
